PMC9073091 (RSC Advances, 2019)
Where no end group is shown, it is not given here.

Key:
[1] = Stability; type: in vitro ADME; details: rat
Method in brief: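 Rat blood was spiked at 150 ng mL−1 to compare three stabilisation factors. Anticoagulant (EDTA-K2 or heparin sodium) was tested at 25 °C and 0 °C. Protease inhibitors (pepstatin A, aprotinin, cOmplete cocktail, AEBSF) were tested at 25 °C. Acidification with H2SO4 or HClO4 (0.1–0.3%) was tested at 25 °C and 0 °C. Samples were taken before and at 2, 5, 10, 20, 30 and 60 min, precipitated with organic solvent, centrifuged and analysed by UHPLC-MS/MS. Half-lives were calculated.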

[2] = Stability of SP in acidified rat plasma and blood; type: in vitro ADME
Method in brief: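 Blood was acidified with 0.3% perchloric acid. Low- and high-level samples (five replicates each) were held as follows: whole blood at 0 °C for 1 h; […] for 1 h before processing; extracts at 25 °C for 1 h; reconstituted samples in the autosampler at 4 °C for 24 h; plasma at −70 °C for 60 days; and three freeze–thaw cycles (−70 °C to ambient). Read-out was accuracy as deviation from nominal, with acceptance within 15%.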

[3] = Pharmacokinetic study after subcutaneous administration; type: in vivo, Sprague-Dawley rats
Method in brief: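 Twelve Sprague-Dawley rats (6 female, 6 male; 200 ± 20 g) were housed SPF at 22 ± 2 °C on a 12 h light–dark cycle and fasted about 12 h. Each received a single subcutaneous dose of 10 mg kg−1. Orbital blood was taken into pre-acidified EDTA-K2 tubes at 0, 0.5, 1, 2, 3, 5, 10, 20, 30, 45 and 60 min and iced; plasma was spun and analysed by UHPLC-MS/MS (LLOQ 0.1 ng mL−1). Non-compartmental analysis; mean ± SD.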

[4] = rats, subcutaneous 10 mg kg^−1, mean ± SD, n = 12

## GQTYTSG [SP, GQTYTSG]
[1]; half-life of SP in blood samples, blood acidified with 0.3% HClO4 (v/v), 0 °C
  half-life: > 350 min
[1]; half-life, 25 °C, in vitro
  half-life: < 10 min
[1]; whole blood, half-life of SP in blood samples, EDTA-K2 as anticoagulant, samples kept at 0 °C
  half-life: 11.5 ± 0.22 min
[1]; whole blood, half-life of SP in blood samples, blood acidified with 0.3% H2SO4 (v/v), 0 °C
  half-life: > 350 min
[2]; blood, blood stability (0 °C for 1 h), 0.5 ng mL^−1
  Accuracy (stability): 114.4%
[2]; blood, blood stability (0 °C for 1 h), 300 ng mL^−1
  Accuracy (stability): 104.1%
[2]; plasma, auto-sampler stability (4 °C for 24 h), 0.25 ng mL^−1
  Accuracy (stability): 110.0%
[2]; plasma, auto-sampler stability (4 °C for 24 h), 150 ng mL^−1
  Accuracy (stability): 106.7%
[2]; plasma, freeze–thaw stability (three cycles), 0.25 ng mL^−1
  Accuracy (stability): 106.4%
[2]; plasma, freeze–thaw stability (three cycles), 150 ng mL^−1
  Accuracy (stability): 94.7%
[2]; plasma, long-term stability (−70 °C for 60 days), 0.25 ng mL^−1
  Accuracy (stability): 96.1%
[2]; plasma, long-term stability (−70 °C for 60 days), 150 ng mL^−1
  Accuracy (stability): 94.0%
[2]; plasma, post-preparation stability (25 °C for 1 h), 0.25 ng mL^−1
  Accuracy (stability): 90.8%
[2]; plasma, post-preparation stability (25 °C for 1 h), 150 ng mL^−1
  Accuracy (stability): 105.3%
[2]; plasma, short-term stability (0 °C for 1 h), 0.25 ng mL^−1
  Accuracy (stability): 96.4%
[2]; plasma, short-term stability (0 °C for 1 h), 150 ng mL^−1
  Accuracy (stability): 96.0%
[3]; rat, in vivo, sc, 10 mg/kg
  Tmax: 1.75 min
  half-life: < 10 min
[3]; [4]
  CL (apparent total plasma clearance): 17.9 ± 9.96 L/min
  Vz (total volume of distribution): 230 ± 118 L
